# Results: ChEMBL document CHEMBL1671850, “Discovery of a benzo[e]pyrimido-[5,4-b][1,4]diazepin-6(11H)-one as a Potent and Selective Inhibitor of Big MAP Kinase 1” (ACS Med Chem Lett, 2011)
# Experiments:
# [1] = biological target: Mitogen-activated protein kinase 7 (Homo sapiens, UniProt Q13164); test: Inhibition of EGF-induced BMK1 autophosphorylation in human HeLa cells by SDS-PAGE analysis; assay type: cell-based
# [2] = biological target: Serine/threonine-protein kinase DCLK1 (Homo sapiens, UniProt O15075); test: Binding affinity to DCAMKL1 by immobilized ligand displacement assay
# How it was run: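 Dissociation constant (Kd) measured in the Ambit KINOMEScan competition binding format, which reads kinase displacement from an immobilized ligand.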
# [3] = biological target: Serine/threonine-protein kinase DCLK2 (Homo sapiens, UniProt Q8N568); test: Binding affinity to DCAMKL2 by immobilized ligand displacement assay
# How it was run: (§1)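 KINOMEscan-type competition binding: displacement of kinase from an immobilized ligand; Kd values determined for individual kinases.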
# [4] = biological target: Non-receptor tyrosine-protein kinase TNK1 (Homo sapiens, UniProt Q13470); test: Binding affinity to TNK1 by immobilized ligand displacement assay; how it was run: as §1
# Non-receptor tyrosine-protein kinase TNK1, sequence (Q13470 whole entry): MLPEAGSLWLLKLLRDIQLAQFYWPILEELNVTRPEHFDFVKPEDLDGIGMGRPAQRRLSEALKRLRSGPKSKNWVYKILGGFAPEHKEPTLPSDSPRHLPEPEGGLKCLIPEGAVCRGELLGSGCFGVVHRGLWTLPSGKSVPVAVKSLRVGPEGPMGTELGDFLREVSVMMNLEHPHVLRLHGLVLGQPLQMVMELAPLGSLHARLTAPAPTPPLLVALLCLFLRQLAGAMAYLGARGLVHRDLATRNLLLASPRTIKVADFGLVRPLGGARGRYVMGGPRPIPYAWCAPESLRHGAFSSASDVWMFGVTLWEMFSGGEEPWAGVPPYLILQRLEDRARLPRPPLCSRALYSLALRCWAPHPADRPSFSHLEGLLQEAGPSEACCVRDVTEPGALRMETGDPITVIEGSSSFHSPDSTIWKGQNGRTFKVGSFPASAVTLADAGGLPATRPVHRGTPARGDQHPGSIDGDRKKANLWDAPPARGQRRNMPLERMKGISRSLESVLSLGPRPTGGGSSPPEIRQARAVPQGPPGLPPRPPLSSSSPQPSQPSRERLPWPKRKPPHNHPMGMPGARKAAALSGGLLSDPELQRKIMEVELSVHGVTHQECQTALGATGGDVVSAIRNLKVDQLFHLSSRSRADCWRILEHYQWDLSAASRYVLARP
# PC-3 = test: Antiproliferative activity against human PC3 cells after 72 hrs; assay type: functional, cell-based; conditions: PC-3, 72 h
# BPH-1 = test: Antiproliferative activity against human BPH1 cells after 72 hrs; assay type: functional, cell-based; conditions: BPH-1, 72 h
# MCF7 = test: Antiproliferative activity against human MCF7 cells after 72 hrs; assay type: functional, cell-based; conditions: MCF7, 72 h
# AU565 = test: Antiproliferative activity against human AU565 cells after 72 hrs; assay type: functional, cell-based; conditions: AU565, 72 h
# SK-N-AS = test: Antiproliferative activity against human SK-N-AS cells after 72 hrs; assay type: functional, cell-based
# NCI-H1299 = test: Antiproliferative activity against human NCI-H1299 cells after 72 hrs; assay type: functional, cell-based; conditions: NCI-H1299, 72 h
# NCI-H522 = test: Antiproliferative activity against human NCI-H522 cells after 72 hrs; assay type: functional, cell-based; conditions: NCI-H522, 72 h
# [5] = AUC (0 to infinity) in mouse at 1 mg/kg, iv; assay type: ADME, organism-based; parameters: time infinity, dose 1 mg/kg, route intravenous; conditions: plasma
# How it was run: (§2)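 Single-dose pharmacokinetics: rats given 1 mg/kg intravenous or 2 mg/kg oral; mice given 1 mg/kg intravenous or 10 mg/kg oral. Plasma concentration profiles yield Tmax, Cmax, AUC0-∞, half-life, plasma clearance, Vss and oral bioavailability.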
# [6] = Half life in mouse at 1 mg/kg, iv; assay type: ADME, organism-based; parameters: dose 1 mg/kg, route intravenous; conditions: in vivo; how it was run: as §2
# [7] = Plasma clearance in mouse at 1 mg/kg, iv; assay type: ADME, organism-based; parameters: dose 1 mg/kg, route intravenous; how it was run: as §2
# [8] = Volume of distribution at steady state in mouse at 1 mg/kg, iv; assay type: ADME, organism-based; parameters: dose 1 mg/kg, route intravenous; conditions: in vivo, read-out: Vdss; how it was run: as §2
# [9] = Tmax in mouse at 10 mg/kg, po; assay type: ADME, organism-based; parameters: dose 10 mg/kg, route oral; conditions: in vivo; how it was run: as §2
# [10] = Cmax in mouse at 10 mg/kg, po; assay type: ADME, organism-based; parameters: dose 10 mg/kg, route oral; conditions: in vivo; how it was run: as §2
# [11] = AUC (0 to infinity) in mouse at 10 mg/kg, po; assay type: ADME, organism-based; parameters: time infinity, dose 10 mg/kg, route oral; conditions: plasma; how it was run: as §2
# [12] = Oral bioavailability in mouse at 10 mg/kg; assay type: ADME, organism-based; conditions: in vivo; how it was run: as §2
# [13] = test system: Tyrosine-protein kinase ABL1 (Homo sapiens), P00519 [F317I]; test: Binding affinity to ABL1 F317I mutant at 10 uM by immobilized ligand displacement assay
# Tyrosine-protein kinase ABL1 (Homo sapiens), P00519 [F317I], sequence (P00519 whole entry F317I): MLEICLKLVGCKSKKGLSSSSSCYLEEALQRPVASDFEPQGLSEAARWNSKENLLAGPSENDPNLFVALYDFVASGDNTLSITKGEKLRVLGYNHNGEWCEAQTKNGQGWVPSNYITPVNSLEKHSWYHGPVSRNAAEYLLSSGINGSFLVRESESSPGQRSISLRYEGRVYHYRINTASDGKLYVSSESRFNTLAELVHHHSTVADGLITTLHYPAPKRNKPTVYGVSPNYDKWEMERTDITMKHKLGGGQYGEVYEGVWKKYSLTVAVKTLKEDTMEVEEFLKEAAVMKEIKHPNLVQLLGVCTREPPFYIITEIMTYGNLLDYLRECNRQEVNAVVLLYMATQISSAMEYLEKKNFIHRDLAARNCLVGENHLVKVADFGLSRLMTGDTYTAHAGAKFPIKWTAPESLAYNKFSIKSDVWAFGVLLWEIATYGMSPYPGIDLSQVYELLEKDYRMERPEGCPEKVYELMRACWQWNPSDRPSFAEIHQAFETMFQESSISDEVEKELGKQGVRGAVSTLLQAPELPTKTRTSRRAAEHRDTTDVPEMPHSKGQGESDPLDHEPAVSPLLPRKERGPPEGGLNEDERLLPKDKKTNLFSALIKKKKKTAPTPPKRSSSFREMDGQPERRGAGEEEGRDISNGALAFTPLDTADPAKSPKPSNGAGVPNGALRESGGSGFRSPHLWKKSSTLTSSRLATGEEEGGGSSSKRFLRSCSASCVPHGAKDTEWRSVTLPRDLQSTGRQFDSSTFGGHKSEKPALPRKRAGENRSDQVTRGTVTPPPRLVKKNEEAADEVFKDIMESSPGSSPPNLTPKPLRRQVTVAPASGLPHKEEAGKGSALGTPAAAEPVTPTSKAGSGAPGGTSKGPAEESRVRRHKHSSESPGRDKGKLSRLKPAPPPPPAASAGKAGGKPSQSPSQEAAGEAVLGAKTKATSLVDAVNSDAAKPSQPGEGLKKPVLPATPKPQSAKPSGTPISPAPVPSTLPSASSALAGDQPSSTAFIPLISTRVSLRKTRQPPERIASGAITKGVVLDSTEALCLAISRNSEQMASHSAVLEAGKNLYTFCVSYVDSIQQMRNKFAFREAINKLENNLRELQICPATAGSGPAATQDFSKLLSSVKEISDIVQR
# How it was run: (§3)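 Ambit KINOMEScan competition binding panel (402 kinases). Kinase displacement from an immobilized ligand is read relative to a DMSO control. Hits are kinases showing more than […] displacement. The text gives the test concentration as 10 μM.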
# [14] = biological target: Protein-tyrosine kinase 6 (Homo sapiens) (UniProt Q13882); test: Binding affinity to BRK at 10 uM by immobilized ligand displacement assay; how it was run: as §3
# [15] = biological target: Macrophage colony-stimulating factor 1 receptor (Homo sapiens) (UniProt P07333); test: Binding affinity to c-FMS at 10 uM by immobilized ligand displacement assay; how it was run: as §3
# Macrophage colony-stimulating factor 1 receptor (Homo sapiens), sequence (P07333 whole entry): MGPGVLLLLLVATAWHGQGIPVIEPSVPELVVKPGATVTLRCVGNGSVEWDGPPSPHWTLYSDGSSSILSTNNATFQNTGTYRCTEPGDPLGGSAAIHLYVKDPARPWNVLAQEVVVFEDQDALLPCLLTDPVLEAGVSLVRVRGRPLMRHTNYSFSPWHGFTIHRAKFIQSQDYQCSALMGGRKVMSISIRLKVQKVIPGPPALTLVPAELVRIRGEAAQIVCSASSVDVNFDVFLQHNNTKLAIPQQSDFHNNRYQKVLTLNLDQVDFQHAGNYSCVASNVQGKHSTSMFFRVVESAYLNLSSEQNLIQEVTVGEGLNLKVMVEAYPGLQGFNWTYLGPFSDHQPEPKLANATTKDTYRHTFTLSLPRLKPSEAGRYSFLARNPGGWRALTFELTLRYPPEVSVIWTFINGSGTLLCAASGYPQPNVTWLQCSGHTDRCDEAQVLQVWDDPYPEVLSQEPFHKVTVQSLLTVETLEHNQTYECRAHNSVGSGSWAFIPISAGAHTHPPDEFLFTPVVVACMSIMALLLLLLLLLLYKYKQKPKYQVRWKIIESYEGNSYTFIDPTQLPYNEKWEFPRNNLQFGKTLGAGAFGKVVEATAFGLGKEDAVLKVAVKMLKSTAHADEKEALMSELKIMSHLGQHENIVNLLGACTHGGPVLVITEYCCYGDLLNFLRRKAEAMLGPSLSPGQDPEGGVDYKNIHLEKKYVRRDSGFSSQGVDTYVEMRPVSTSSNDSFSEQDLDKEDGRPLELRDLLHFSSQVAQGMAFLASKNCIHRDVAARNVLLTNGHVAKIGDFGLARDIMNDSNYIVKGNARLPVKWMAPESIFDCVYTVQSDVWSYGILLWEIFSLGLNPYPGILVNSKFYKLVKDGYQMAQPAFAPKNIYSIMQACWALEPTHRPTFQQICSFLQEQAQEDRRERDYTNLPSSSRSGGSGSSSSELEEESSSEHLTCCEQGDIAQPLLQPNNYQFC
# [16] = biological target: Cyclin-G-associated kinase (Homo sapiens) (UniProt O14976); test: Binding affinity to GAK at 10 uM by immobilized ligand displacement assay; how it was run: as §3
# [17] = test system: Mast/stem cell growth factor receptor Kit (Homo sapiens), P10721 [L576P]; test: Binding affinity to KIT L576P mutant at 10 uM by immobilized ligand displacement assay; how it was run: as §3
# Mast/stem cell growth factor receptor Kit (Homo sapiens), P10721 [L576P], sequence (P10721 whole entry L576P): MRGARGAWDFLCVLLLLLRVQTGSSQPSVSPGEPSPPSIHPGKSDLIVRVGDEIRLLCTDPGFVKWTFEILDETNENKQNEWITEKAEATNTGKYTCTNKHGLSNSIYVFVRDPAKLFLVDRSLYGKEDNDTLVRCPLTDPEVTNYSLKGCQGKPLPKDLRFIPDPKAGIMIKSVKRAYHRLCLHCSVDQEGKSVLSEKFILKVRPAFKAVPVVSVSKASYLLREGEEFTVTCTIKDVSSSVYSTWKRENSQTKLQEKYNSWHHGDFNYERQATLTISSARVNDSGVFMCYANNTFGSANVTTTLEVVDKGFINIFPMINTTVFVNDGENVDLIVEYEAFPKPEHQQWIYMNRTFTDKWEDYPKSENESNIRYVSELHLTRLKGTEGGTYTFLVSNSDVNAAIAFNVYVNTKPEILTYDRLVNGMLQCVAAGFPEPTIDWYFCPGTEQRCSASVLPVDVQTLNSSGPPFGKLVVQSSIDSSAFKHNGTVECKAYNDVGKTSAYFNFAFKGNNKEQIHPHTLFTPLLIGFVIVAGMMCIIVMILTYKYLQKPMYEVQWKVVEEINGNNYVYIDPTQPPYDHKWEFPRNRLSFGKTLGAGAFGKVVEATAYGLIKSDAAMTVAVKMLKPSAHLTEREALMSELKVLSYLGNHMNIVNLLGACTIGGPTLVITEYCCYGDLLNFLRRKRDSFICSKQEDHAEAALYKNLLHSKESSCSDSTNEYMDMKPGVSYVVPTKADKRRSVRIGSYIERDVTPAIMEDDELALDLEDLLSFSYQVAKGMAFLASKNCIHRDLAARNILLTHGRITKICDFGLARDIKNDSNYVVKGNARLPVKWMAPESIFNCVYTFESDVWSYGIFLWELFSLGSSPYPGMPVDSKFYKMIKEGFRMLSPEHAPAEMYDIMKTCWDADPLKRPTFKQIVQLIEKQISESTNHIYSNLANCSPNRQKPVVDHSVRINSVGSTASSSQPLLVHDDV
# [18] = biological target: Myosin light chain kinase family member 4 (Homo sapiens) (UniProt Q86YV6); test: Binding affinity to MYLK4 at 10 uM by immobilized ligand displacement assay; how it was run: as §3
# Myosin light chain kinase family member 4 (Homo sapiens), sequence (Q86YV6 whole entry): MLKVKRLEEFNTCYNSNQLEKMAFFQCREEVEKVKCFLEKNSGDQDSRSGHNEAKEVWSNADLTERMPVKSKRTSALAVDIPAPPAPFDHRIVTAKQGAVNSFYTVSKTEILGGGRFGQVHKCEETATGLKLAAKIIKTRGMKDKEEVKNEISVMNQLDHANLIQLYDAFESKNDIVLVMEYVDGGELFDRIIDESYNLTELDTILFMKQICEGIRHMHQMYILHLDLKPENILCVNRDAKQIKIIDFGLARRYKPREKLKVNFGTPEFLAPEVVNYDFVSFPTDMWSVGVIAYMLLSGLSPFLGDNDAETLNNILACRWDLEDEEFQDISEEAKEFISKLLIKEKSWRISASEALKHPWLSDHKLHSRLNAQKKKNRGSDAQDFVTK
# [19] = Tmax in rat at 1 mg/kg, iv; assay type: ADME, organism-based; parameters: dose 1 mg/kg, route intravenous; conditions: in vivo; how it was run: as §2
# [20] = Cmax in rat at 1 mg/kg, iv; assay type: ADME, organism-based; parameters: dose 1 mg/kg, route intravenous; conditions: in vivo; how it was run: as §2
# [21] = AUC (0 to infinity) in rat at 1 mg/kg, iv; assay type: ADME, organism-based; parameters: time infinity, dose 1 mg/kg, route intravenous; conditions: plasma; how it was run: as §2
# [22] = Half life in rat at 1 mg/kg, iv; assay type: ADME, organism-based; parameters: dose 1 mg/kg, route intravenous; conditions: in vivo; how it was run: as §2
# [23] = Plasma clearance in rat at 1 mg/kg, iv; assay type: ADME, organism-based; parameters: dose 1 mg/kg, route intravenous; how it was run: as §2
# [24] = Volume of distribution at steady state in rat at 1 mg/kg, iv; assay type: ADME, organism-based; parameters: dose 1 mg/kg, route intravenous; conditions: in vivo, read-out: Vdss; how it was run: as §2
# [25] = Tmax in rat at 2 mg/kg, po; assay type: ADME, organism-based; parameters: dose 2 mg/kg, route oral; conditions: in vivo; how it was run: as §2
# [26] = Cmax in rat at 2 mg/kg, po; assay type: ADME, organism-based; parameters: dose 2 mg/kg, route oral; conditions: in vivo; how it was run: as §2
# [27] = AUC (0 to infinity) in rat at 2 mg/kg, po; assay type: ADME, organism-based; parameters: time infinity, dose 2 mg/kg, route oral; conditions: plasma; how it was run: as §2
# Rattus norvegicus = test: Half life in rat at 2 mg/kg, po; assay type: ADME, organism-based; parameters: dose 2 mg/kg, route oral; conditions: in vivo; how it was run: as §2
# [28] = Plasma clearance in rat at 2 mg/kg, po; assay type: ADME, organism-based; parameters: dose 2 mg/kg, route oral; how it was run: as §2
# [29] = Oral bioavailability in rat at 2 mg/kg; assay type: ADME, organism-based; conditions: in vivo; how it was run: as §2
# HeLa = test: Antitumor activity against human HeLa cells xenografted in mouse assessed as inhibition of tumor growth at 50 mg/kg, ip bid for 28 days; assay type: functional; conditions: route intraperitoneal
# How it was run: (§4)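 HeLa cell xenograft in mice; tumor-bearing animals injected intraperitoneally with 50 mg/kg or vehicle solution twice daily for 28 days; tumor growth compared against vehicle.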
# Mus musculus = test: Toxicity in human HeLa cells xenografted mouse assessed as tolerability at 50 mg/kg ip bid for 28 days; assay type: organism-based; parameters: dose 50 mg/kg, route intraperitoneal; conditions: in vivo; how it was run: as §4
# Mitogen-activated protein kinase 7, sequence (Q13164 whole entry): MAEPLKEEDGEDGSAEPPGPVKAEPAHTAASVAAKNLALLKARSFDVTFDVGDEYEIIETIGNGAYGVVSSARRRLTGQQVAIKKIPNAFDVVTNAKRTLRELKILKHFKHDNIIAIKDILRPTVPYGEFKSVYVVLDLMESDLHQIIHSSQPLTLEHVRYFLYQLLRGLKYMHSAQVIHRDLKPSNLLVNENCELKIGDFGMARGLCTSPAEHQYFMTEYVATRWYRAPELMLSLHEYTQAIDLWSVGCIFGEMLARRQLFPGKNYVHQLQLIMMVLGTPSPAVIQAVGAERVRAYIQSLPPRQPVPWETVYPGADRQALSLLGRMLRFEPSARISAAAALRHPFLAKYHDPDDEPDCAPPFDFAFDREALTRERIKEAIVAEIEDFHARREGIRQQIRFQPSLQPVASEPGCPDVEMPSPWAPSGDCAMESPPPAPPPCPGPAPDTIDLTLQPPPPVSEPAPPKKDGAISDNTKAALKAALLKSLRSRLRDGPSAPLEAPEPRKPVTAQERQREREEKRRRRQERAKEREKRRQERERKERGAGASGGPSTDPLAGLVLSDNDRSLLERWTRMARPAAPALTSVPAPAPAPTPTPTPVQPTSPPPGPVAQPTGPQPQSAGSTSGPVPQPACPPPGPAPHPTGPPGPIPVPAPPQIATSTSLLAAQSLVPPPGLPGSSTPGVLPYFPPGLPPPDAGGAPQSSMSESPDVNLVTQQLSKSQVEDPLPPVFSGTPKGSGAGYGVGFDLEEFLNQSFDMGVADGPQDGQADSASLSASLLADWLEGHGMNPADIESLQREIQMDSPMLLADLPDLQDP
smiles,measurement,setting,value
COc1cc(N2CCOCC2)ccc1Nc1ncc2c(n1)N(C)c1ccccc1C(=O)N2C,IC50,[1],260 nM
COc1cc(N2CCN(C)CC2)ccc1Nc1ncc2c(n1)N(C1CCCC1)c1ccccc1C(=O)N2C,IC50,[1],200 nM
COc1cc(C2CCN(C)CC2)ccc1Nc1ncc2c(n1)N(C)c1ccccc1C(=O)N2C,IC50,[1],260 nM
COc1cc(N2CCN(C)CC2)ccc1Nc1ncc2c(n1)N(C)c1ccccc1C(=O)N2C,Kd,[2],1.2 nM
same,Kd,[3],10 nM
same,Kd,[4],29 nM
COc1cc(N2CCNCC2)ccc1Nc1ncc2c(n1)N(C)c1ccccc1C(=O)N2C,IC50,[1],230 nM
Cc1cc(N2CCN(C)CC2)ccc1Nc1ncc2c(n1)N(C)c1ccccc1C(=O)N2C,IC50,[1],280 nM
CN1C(=O)c2ccccc2N(C)c2nc(Nc3ccc(S(N)(=O)=O)cc3)ncc21,IC50,[1],310 nM
COc1cc(N2CCN(C)CC2)ccc1Nc1ncc2c(n1)N(C)c1ccc(Cl)cc1C(=O)N2C,IC50,[1],1240 nM
COc1cc(C(=O)N2CCC(N3CCCC3)CC2)ccc1Nc1ncc2c(n1)N(C)c1ccccc1C(=O)N2C,IC50,[1],130 nM
same,EC50,PC-3,3.6 µM
same,EC50,BPH-1,1600 nM
same,EC50,MCF7,> 10 µM
same,EC50,AU565,> 10 µM
same,EC50,SK-N-AS,4.4 µM
same,EC50,NCI-H1299,4.2 µM
same,EC50,NCI-H522,950 nM
same,AUC(0-inf),[5],907 ng·h/mL
same,half-life,[6],157 min
same,clearance,[7],18.4 mL/min/kg
same,Vd,[8],5.36 L/kg
same,Tmax,[9],2 h
same,Cmax,[10],1290 ng/mL
same,AUC(0-inf),[11],7870 ng·h/mL
same,bioavailability,[12],86.6%
COc1cc(C(=O)NC2CCN(C)CC2)ccc1Nc1ncc2c(n1)N(C)c1ccccc1C(=O)N2C,IC50,[1],320 nM
COc1cc(N2CCN(C)CC2)ccc1Nc1ncc2c(n1)N(C)c1cc(F)ccc1C(=O)N2C,IC50,[1],1320 nM
CCN1c2ccccc2C(=O)N(C)c2cnc(Nc3ccc(N4CCN(C)CC4)cc3OC)nc21,IC50,[1],200 nM
COc1cc(N2CCN(C)CC2)ccc1Nc1ncc2c(n1)N(C)c1ccccc1C(=O)N2,inhibition,[13],> 90%
same,inhibition,[14],> 90%
same,inhibition,[15],> 90%
same,inhibition,[16],> 90%
same,inhibition,[17],> 90%
same,inhibition,[18],> 90%
CCOc1cc(N2CCC(O)CC2)ccc1Nc1ncc2c(n1)N(C)c1ccccc1C(=O)N2C,Tmax,[19],4.8 min
same,Cmax,[20],439 ng/mL
same,AUC(0-inf),[21],658 ng·h/mL
same,half-life,[22],120 min
same,clearance,[23],25.5 mL/min/kg
same,Vd,[24],3.4 L/kg
same,Tmax,[25],30 min
same,Cmax,[26],247 ng/mL
same,AUC(0-inf),[27],903 ng·h/mL
same,t1/2,Rattus norvegicus,3.4 h
same,CL/F,[28],37 mL/min/kg
same,bioavailability,[29],68.6%
same,inhibition in vivo at 50 mg/kg,HeLa,95%
same,Activity,Mus musculus,Non-toxic
COc1cc(N2CCN(C)CC2)ccc1Nc1ncc2c(n1)N(C)c1cc(Cl)ccc1C(=O)N2C,IC50,[1],11400 nM
COc1cc(C(=O)NCCN(C)C)ccc1Nc1ncc2c(n1)N(C)c1ccccc1C(=O)N2C,IC50,[1],240 nM
COc1cc(N2CCN(C)CC2)ccc1Nc1ncc2c(n1)N(C)c1ccc(C)cc1C(=O)N2C,IC50,[1],3100 nM
COc1cc(N2CCN(C)CC2)ccc1Nc1ncc2c(n1)N(C(C)C)c1ccccc1C(=O)N2C,IC50,[1],230 nM
COc1cc(N2CCC(O)CC2)ccc1Nc1ncc2c(n1)N(C)c1ccccc1C(=O)N2C,IC50,[1],240 nM
